The test system of assay [1] is Mycobacterium tuberculosis variant bovis BCG. Briefly: Inhibition of Mycobacterium bovis BCG salicylate synthase assessed as removal of iron after 15 days by CAS assay. The gist of the method: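 Same BCG culture in chelated Sauton's with compound, 15 days at 37 °C. Supernatant mixed 1:1 with Universal CAS solution, 10 min room temperature, A630 read; siderophore units = (Ar − As)/Ar × 100, Ar being blank medium with CAS.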

Assay [2] has the same test system. Put plainly: Inhibition of Mycobacterium bovis BCG salicylate synthase assessed as reduction in mycobactin production after 15 days. The gist of the method: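 M. bovis BCG grown in 7H9, subcultured in chelated Sauton's, diluted 1:1000 into chelated Sauton's with sub-lethal compound concentrations; 15 days at 37 °C. Pelleted cells extracted in ethanol overnight, 0.1 M FeCl3 in ethanol added until colour stable, 1 h room temperature; mycobactins isolated and quantified.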

Molecules are shown by their SMILES. Active and inactive are the calls of the source. The calls are words filed in the database; no cut-off is given here.

In the case of `O=C(O)c1ccc(-c2ccc([N+](=O)[O-])cc2)o1`, the inhibition result in assay [1] was “Dose-dependent effect”. Also, the inhibition entry in assay [2] is “Active”.

The values are drawn from ChEMBL document CHEMBL4152320, “Discovery and development of novel salicylate synthase (MbtI) furanic inhibitors as antitubercular agents” (Eur J Med Chem, 2018).
